Experimental data: article PMC2651228 (Journal of medicinal chemistry, 2008)
Entries after “also recorded” stand apart in the source; their conditions may differ.

Columns and labels:
PAK1 [1] = test: PAK1 activation; format: cell-based; details: PC3M cells, 1 uM, 16 h
Summary of the method: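 PC3M cells serum-deprived and either treated with test compound (1 uM) or left untreated for 16 h. They were then left unstimulated or briefly stimulated with HGF (50 ng/mL) for set times. Lysates run on SDS-PAGE and immunoblotted with anti-phospho-PAK1 antibody, with total PAK1 immunoblot as loading control.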

angiogenesis = details: cited from earlier work
PAK1 [2] = test: PAK1 nuclear translocation; format: cell-based; details: PC3M cells, 16 h, relative to nuclear CREB
Summary of the method: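 PC3M cells treated with test compound for 16 h. Nuclear extracts prepared in high-salt buffer, resolved by SDS-PAGE and immunoblotted for PAK1, with CREB immunoblotted as reference.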

PC3M cells [3] = test: Cell migration in modified Boyden chambers, HGF-stimulated; format: cell-based; details: HGF 50 ng/ml
Summary of the method: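 PC3M cells pretreated with test compound for 24 h, then seeded at 200,000 cells per modified Boyden chamber. Migration stimulated with recombinant human HGF (50 ng/ml), with unstimulated cells run in parallel. Migrated cells counted by light microscopy in four fields (1 × 1.4 mm) per well, triplicate wells per condition. Means expressed as percent maximum ± standard deviation, with a dose-response series.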

cell motility = details: cited from earlier work
MDCK cells = test: Lamellipodia formation at wound edge, phalloidin staining, MDCK; format: cell-based, canine; details: HGF + 1 uM compound
PC3M cells [4] = test: Lamellipodia formation at wound edge, phalloidin staining, PC3M; format: cell-based; details: HGF + 1 uM compound
[5] = test system: Grb2-EGFR and Grb2-c-Met interactions; details: co-immunoprecipitation; cited from earlier work
Biotin-Grb2 SH2 domain = Biotin-Grb2 SH2 domain (Homo sapiens, UniProt P62993); test: SPR direct binding, streptavidin-captured biotin-Grb2 SH2 domain; details: Biotin-Grb2, SA capture; reference line of the ratio
tumor metastasis = details: cited from earlier work
[6] = test system: Grb2 and focal adhesion kinase (FAK); details: treatment of cells; cited from earlier work
Grb2 SH2 domain = Grb2 SH2 domain (Homo sapiens, UniProt P62993); test: SPR direct binding, amine-coupled Grb2 SH2 domain; details: for Ratio: Grb2, amine coupling, affinity relative to compound 2
Grb2 = Grb2 (Homo sapiens, UniProt P62993); format: binding; details: SK-LMS-1 lysate; for Capture of Grb2 on compound-conjugated SA beads (anti-Grb2 immunoblot): compound 3 uM, washes 150-500 mM NaCl
Summary of the method: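 SK-LMS-1 cells serum-deprived 16 h, stimulated with recombinant human HGF (25 ng/ml) for 20 min and lysed in cold non-ionic detergent buffer. Biotinylated test compound (3 uM) incubated with lysate 1 h on ice. Streptavidin beads then mixed in 1 h at 4°C and washed 5 times in lysis buffer with increasing NaCl (150–500 mM). Read-out: SDS-PAGE and anti-Grb2 immunoblot.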

[7] = test system: proteins of SK-LMS-1 cell lysates; format: binding, human; details: cell lysates; two or more unique peptides observed
Summary of the method: (§1)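 Biotinylated test compound captured proteins from HGF-stimulated (25 ng/ml, 20 min) SK-LMS-1 detergent lysate on streptavidin beads, washed with 150–500 mM NaCl. Beads exchanged into 100 mM ammonium bicarbonate, reduced (10 mM DTT, 1 h, 51°C), alkylated (55 mM iodoacetamide, 45 min, 25°C) and trypsin-digested 6 h at 25°C. Acidified peptides analysed by nLC-ESI-MS/MS (ion trap, top-seven data-dependent) and searched against human NCBI database.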

[8] = target: proteins of SK-LMS-1 cell lysates (Homo sapiens, UniProt P62993); format: binding; details: compound-conjugated SA beads, cell extracts
Summary of the method: as §1

Chain of Grb2 (P62993 whole entry): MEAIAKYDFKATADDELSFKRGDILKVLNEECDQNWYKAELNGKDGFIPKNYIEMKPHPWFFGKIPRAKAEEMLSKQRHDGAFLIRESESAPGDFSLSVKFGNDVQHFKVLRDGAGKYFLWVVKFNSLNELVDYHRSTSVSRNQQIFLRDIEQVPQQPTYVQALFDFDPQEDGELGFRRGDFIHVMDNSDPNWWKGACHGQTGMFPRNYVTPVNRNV
Chain of Grb2 SH2 domain (P62993 60-152 limits assumed): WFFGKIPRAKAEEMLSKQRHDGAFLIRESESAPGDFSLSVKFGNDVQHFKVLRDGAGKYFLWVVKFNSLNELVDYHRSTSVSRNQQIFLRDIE
Chain of proteins of SK-LMS-1 cell lysates (Homo sapiens, UniProt P62993) (P62993 whole entry): as the sequence (P62993 whole entry) above
Chain of Biotin-Grb2 SH2 domain (P62993 60-152 limits assumed): as the sequence (P62993 60-152 limits assumed) above

What does the source list for `NC(=O)C[C@H](NC(=O)C1(NC(=O)[C@H](Cc2ccc(C(C(=O)O)C(=O)O)cc2)NC(=O)C(=O)O)CCCCC1)C(=O)NCCCc1cccc2ccccc12` [Compound 1]?
Steady state level of PAK1 autophosphorylation (PAK1 [1]; no HGF): little effect; HGF-stimulated PAK1 activation (PAK1 [1]; then HGF 50 ng/mL): completely inhibited; Angiogenesis (angiogenesis): inhibit; PAK1 nuclear translocation (PAK1 [2]): decreased PAK1 nuclear translocation; Inhibition of cell migration (in words) (PC3M cells [3]): Inhibition of cell migration; Cell motility (cell motility): blocks cell motility in a dose dependent fashion; also recorded: can inhibit cell motility; Lamellipodia extension into the wound (MDCK cells): significantly reduced the area and distance that lamellipodia extended into the wound; Actin reorganization and lamellipodia formation (phalloidin staining) (PC3M cells [4]): markedly reduced phalloidin staining at the leading edge; Grb2-EGFR and Grb2-c-Met interactions [5]: able to disrupt Grb2-EGFR and Grb2-c-Met interactions; Ratio (Biotin-Grb2 SH2 domain): 1; Tumor metastasis in vivo (tumor metastasis): inhibit; HGF-stimulated physical association between Grb2 and FAK [6]: disrupts HGF-stimulated physical association between Grb2 and focal adhesion kinase (FAK)

For `NC(=O)C[C@H](NC(=O)C1(NC(=O)[C@H](Cc2ccc(C(C(=O)O)C(=O)O)cc2)NC(=O)C(=O)O)CCCCC1)C(=O)NCCCc1cccc2c(OC(=O)CCCCCNC(=O)CCCC[C@@H]3SC[C@@H]4NC(=O)N[C@@H]43)cccc12` [Compound 3], which “Inhibition of cell migration (in words)” value (PC3M cells [3]) is on record?
Its value is “significant and potent inhibition of migration”.

What about the Ratio (Grb2 SH2 domain) of the same compound?
Its Ratio is 3.

What about the “Capture of Grb2 SH3 domain-associated proteins (immunoblot)” value (Grb2; SA-bound compound) of the same compound?
The value was “revealed the presence of Nck1, Nck2, Gab1 and Sos1”.

And the “Capture of Grb2 on compound-conjugated SA beads (anti-Grb2 immunoblot)” value (Grb2)?
The value was “Grb2 was clearly retained”.

And the “Protein Name (identified by mass spectrometry, captured by streptavidin-immobilized 3, but not by streptavidin-immobilized 4)” value [7]?
Its value is “histone H2B family ^b; also recorded: ribosomal protein S23; also recorded: ribosomal protein L17; also recorded: ribosomal protein S17; also recorded: pyruvate kinase 3 ^a”.

And the “Capture of Grb2 tryptic peptides (ESI-MS/MS)” value [8]?
Its value is “captured by compound 3-conjugated SA beads”.

Which “Inhibition of cell migration (in words)” value (PC3M cells [3]) does the source give for `NC(=O)C[C@H](NC(=O)C1(NC(=O)[C@H](Cc2ccc(O)cc2)NC(=O)C(=O)O)CCCCC1)C(=O)NCCCc1cccc2c(OC(=O)CCCCCNC(=O)CCCC[C@@H]3SC[C@@H]4NC(=O)N[C@@H]43)cccc12` [Compound 4, (4R,5S,6S)-6-[5-(2-Oxo-hexahydro-thieno[3,4-d]imidazol-6-yl)-pentanoylamino]-hexanoic acid 5-{3-[3-carbamoyl-2-({1-[3-(4-hydroxy-phenyl)-2-(oxylyl-amino)-propionylamino]-cyclohexylcarbonyl}-amino)-propionylamino]-propyl}-naphthalen-1-yl ester] here?
The value was “No inhibition of cell migration”.

What about the “Grb2 SH2 domain binding affinity (in words)” value (Grb2 SH2 domain; assay not stated) of the same compound?
The value was “very poor Grb2 SH2 domain binding affinity”.

What about the “Capture of Grb2 on compound-conjugated SA beads (anti-Grb2 immunoblot)” value (Grb2) of the same compound?
Its value is “did not capture Grb2”.

What about the “Capture of Grb2 tryptic peptides (ESI-MS/MS)” value [8] of the same compound?
The value was “not by compound 4-conjugated beads”.

Which Ratio (Grb2 SH2 domain) does the source give for `NC(=O)C[C@H](NC(=O)C1(NC(=O)[C@H](Cc2ccc(C(C(=O)O)C(=O)O)cc2)NC(=O)C(=O)O)CCCCC1)C(=O)NCCCc1cccc2c(O)cccc12` [Compound 2, 2-{4-[2-(1-(1S)-{2-Carbamoyl-1-[3-(5-hydroxy-naphthalen-1-yl)-propylcarbamoyl]-ethylcarbamoyl}-cyclohexylcarbamoyl)-2-(2S)-(oxalyl-amino)-ethyl]-phenyl}-malonic acid] here?
Its Ratio is 1.

And the Ratio (Biotin-Grb2 SH2 domain)?
Its Ratio is 1.
